Experimental data published in ChEMBL document CHEMBL3994624, “Antimalarial Pyrido[1,2-a]benzimidazoles: Lead Optimization, Parasite Life Cycle Stage Profile, Mechanistic Evaluation, Killing Kinetics, and in Vivo Oral Efficacy in a Mouse Model” (J Med Chem, 2017).
pIC50: −log10 of the molar value. In brackets after ≈: the same amount, converted by molar mass.

How the values were obtained:
Plasmodium falciparum [1] = test: Anti-plasmodial activity against chloroquine-sensitive Plasmodium falciparum NF54 by [3H]-hypoxanthine incorporation assay; format: functional
Outline: (§1)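 P. falciparum asexual blood-stage growth inhibition by [3H]hypoxanthine incorporation; chloroquine and artesunate run as reference drugs in every experiment; IC50 given as mean of ≥2 independent experiments.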

Plasmodium falciparum [2] = test: Anti-plasmodial activity against multidrug resistant Plasmodium falciparum K1 by [3H]-hypoxanthine incorporation assay; format: functional; outline: as §1
CHO = test: Cytotoxicity against CHO cells after by MTT assay; format: cell-based; settings: Cricetulus griseus
[3] = Selectivity index, ratio of IC50 for CHO cells to IC50 for chloroquine-sensitive Plasmodium falciparum NF54; format: toxicity; settings: hamster, read-out: Ratio IC50
Outline: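 Selectivity index = IC50 CHO / IC50 PfNF54.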

[4] = Kinetic solubility of the compound in FaSSIF at pH 6.5 after 2 hrs by shake flask method; format: physicochemical; settings: read-out: Kinetic_solubility
Plasmodium falciparum [5] = test: Anti-plasmodial activity against chloroquine-sensitive Plasmodium falciparum NF54 late 4/5 stage gametocytes assessed as reduction in ATP levels after 24 hrs by BacTiter-Glo reagent based bioluminescence assay; format: functional; settings: NF54, 24 h
Huh-7 = test: Cytotoxicity against human HuH7 cells at 1 to 10 uM after 48 hrs by Alamarblue assay; format: cell-based; settings: huh-7, 48 h
Plasmodium falciparum [6] = test: Ratio of IC50 for chloroquine-sensitive Plasmodium falciparum NF54 early 2/3 stage gametocytes to IC50 for chloroquine-sensitive Plasmodium falciparum NF54 late 4/5 stage gametocytes; format: functional
Outline: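 Early (stage II/III) and late (stage IV/V) gametocytes tested in parallel luciferase reporter assays; stage preference = EG IC50/LG IC50.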

[7] = Metabolic stability in Balb/c mouse liver microsomes assessed as compound remaining at 1 uM in presence of NADPH after 30 mins by LC-MS/MS analysis; format: ADME, microsome; settings: read-out: Stability
Outline: (§2)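 Mouse and human liver microsomes; % compound remaining after 30 min.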

[8] = Metabolic stability in human liver microsomes assessed as compound remaining at 1 uM in presence of NADPH after 30 mins by LC-MS/MS analysis; format: ADME, microsome; settings: read-out: Stability; outline: as §2

Row | Compound | pIC50 (Plasmodium falciparum [1]) | pIC50 (Plasmodium falciparum [2]) | pIC50 (CHO) | selectivity ratio [3] | further results
1 | N#Cc1c(-c2ccc(C(F)(F)F)cc2)cc(NCC2CCS(=O)(=O)CC2)n2c1nc1ccccc12 | < 5.00 | – | – | – | –
2 | CCNCCNc1cc(-c2ccccc2F)c(C#N)c2nc3ccccc3n12 | 6.05 | 6.00 | 4.61 | 27 | –
3 | N#Cc1c(-c2ccc(C(F)(F)F)cc2)cc(N2CCC(O)CC2)n2c1nc1ccccc12 | < 4.62 | – | – | – | –
4 | CNC1CCN(c2cc(-c3ccc(C(F)(F)F)cc3)c(C#N)c3nc4ccccc4n23)C1 (stereo not drawn) | 5.94 | – | – | – | –
5 | N#Cc1c(-c2ccc(C(F)(F)F)cc2)cc(NCCN2CCC(O)CC2)n2c1nc1ccccc12 | 5.96 | – | – | – | solubility kinetic at 2 h [4]: < 5 µM
6 | CC1(O)CCC(Nc2cc(-c3ccc(C(F)(F)F)cc3)c(C#N)c3nc4ccccc4n23)CC1 (stereo not drawn) | 5.19 | – | – | – | –
7 | CCNCCNc1cc(-c2cccc(C(F)(F)F)c2)c(C#N)c2nc3ccccc3n12 | 6.68 | 6.47 | 5.23 | 28 | pIC50 (Plasmodium falciparum [5]): 6.31; Activity (Huh-7): Non-Toxic; Ratio IC50 (Plasmodium falciparum [6]): 1.6
8 | CCNCCNc1cc(-c2ccc(Cl)cc2)c(C#N)c2nc3ccccc3n12 | 6.18 | 6.37 | 5.02 | 15 | pIC50 (Plasmodium falciparum [5]): 6.16; Activity (Huh-7): Non-Toxic; Ratio IC50 (Plasmodium falciparum [6]): 1.5
9 | N#Cc1c(-c2ccc(C(F)(F)F)cc2)cc(N2CCC(N)CC2)n2c1nc1ccccc12 | 6.02 | 6.15 | 4.80 | 17 | solubility kinetic at 2 h [4]: < 5 µM; remaining at 0.5 h, 1 µM [7]: 92%; remaining at 0.5 h, 1 µM [8]: 91%
10 | CS(=O)(=O)N1CCN(CCNc2cc(-c3ccc(C(F)(F)F)cc3)c(C#N)c3nc4ccccc4n23)CC1 | < 5.00 | – | – | – | –
11 | CN1CCC(Nc2cc(-c3ccc(C(F)(F)F)cc3)c(C#N)c3nc4cc(Cl)c(Cl)cc4n23)CC1 | 7.30 | 6.72 | 5.38 | 6.1 | –
12 | CCNCCNc1cc(-c2ccccc2)c(C#N)c2nc3ccccc3n12 | 6.15 | 5.97 | 4.74 | 26 | pIC50 (Plasmodium falciparum [5]): 5.84; Activity (Huh-7): Non-Toxic
13 | N#Cc1c(-c2ccc(C(F)(F)F)cc2)cc(NC2CCNCC2)n2c1nc1cc(Cl)cc(Cl)c12 | 6.59 | – | 5.23 | 22.3 | –
14 | CCNCCNc1cc(-c2ccc(C(F)(F)F)cc2)c(C#N)c2nc3ncccc3n12 | 6.85 | 6.89 | 5.39 | 5 | solubility kinetic at 2 h [4]: 10 µM (≈ 4.24 µg/mL)
15 | CCNCCNc1cc(-c2ccc(F)cc2)c(C#N)c2nc3ccccc3n12 | 6.48 | 6.27 | 4.94 | 35 | pIC50 (Plasmodium falciparum [5]): 5.75; Activity (Huh-7): Non-Toxic; Ratio IC50 (Plasmodium falciparum [6]): 2.1
16 | CCNCCNc1cc(-c2ccc(C(=O)OC)cc2)c(C#N)c2nc3ccccc3n12 | 5.81 | – | – | – | pIC50 (Plasmodium falciparum [5]): 5.77; Activity (Huh-7): Non-Toxic; Ratio IC50 (Plasmodium falciparum [6]): 1.4
17 | N#Cc1c(-c2ccc(C(F)(F)F)cc2)cc(N2CCC(O)C2)n2c1nc1ccccc12 (stereo not drawn) | 5.07 | – | – | – | –
18 | N#Cc1c(-c2ccc(C(F)(F)F)cc2)cc(N2CCNCC2)n2c1nc1ccccc12 | 5.52 | 6.36 | – | – | –
19 | CS(=O)(=O)N1CCC(Nc2cc(-c3ccc(C(F)(F)F)cc3)c(C#N)c3nc4ccccc4n23)CC1 | 5.30 | – | – | – | –
20 | N#Cc1c(-c2ccc(C(F)(F)F)cc2)cc(NC2CCS(=O)(=O)CC2)n2c1nc1ccccc12 | 5.11 | – | – | – | –
21 | N#Cc1c(-c2ccc(C(F)(F)F)cc2)cc(NC2CCC(O)CC2)n2c1nc1ccccc12 (stereo not drawn) | < 5.00 | – | – | – | –
22 | CNC1CCN(c2cc(-c3ccc(C(F)(F)F)cc3)c(C#N)c3nc4ccccc4n23)CC1 | 6.08 | 6.05 | 5.20 | 8 | –
23 | N#Cc1c(-c2ccc(C(F)(F)F)cc2)cc(N2CCC(=O)CC2)n2c1nc1ccccc12 | < 5.00 | – | – | – | –
24 | CS(=O)(=O)c1ccc(-c2cnc(N)c(-c3ccc(C(F)(F)F)nc3)c2)cc1 [MMV-048] | – | – | – | – | remaining at 0.5 h, 1 µM [7]: 94%; remaining at 0.5 h, 1 µM [8]: 93%

Row | Compound | pIC50 (Plasmodium falciparum [1]) | pIC50 (Plasmodium falciparum [2]) | pIC50 (CHO) | selectivity ratio [3] | further results
25 | Cc1ncc2n1-c1ccc(Cl)cc1C(c1ccccc1F)=NC2 [MIDAZOLAM] | – | – | – | – | remaining at 0.5 h, 1 µM [7]: 1.3%; remaining at 0.5 h, 1 µM [8]: 0.1%
26 | CCNCCNc1cc(-c2ccc(SC)cc2)c(C#N)c2nc3ccccc3n12 | 5.41 | – | – | – | –
27 | CCN(CC)CCCC(C)Nc1cc(C(F)(F)F)c(C#N)c2nc3ccccc3n12 (stereo not drawn) | 5.38 | – | – | – | –
28 | N#Cc1c(-c2ccc(C(F)(F)F)cc2)cc(NCC2CCOCC2)n2c1nc1ccccc12 | < 5.00 | – | – | – | –
29 | CCNCCNc1cc(-c2ccc(S(C)(=O)=O)cc2)c(C#N)c2nc3ccccc3n12 | 6.51 | 6.48 | 3.69 | 658 | solubility kinetic at 2 h [4]: 40 µM (≈ 17.3 µg/mL); remaining at 0.5 h, 1 µM [7]: 86%
30 | CCNCCNc1c(F)c(-c2ccc(C(F)(F)F)cc2)c(C#N)c2nc3ccccc3n12 | 5.26 | – | – | – | solubility kinetic at 2 h [4]: 160 µM (≈ 70.6 µg/mL); remaining at 0.5 h, 1 µM [7]: 35%; remaining at 0.5 h, 1 µM [8]: 39%
31 | CN1CCN(c2cc(-c3ccc(C(F)(F)F)cc3)c(C#N)c3nc4ccccc4n23)CC1 | 5.14 | 6.34 | – | – | –
32 | CN1CCC(Oc2cc(-c3ccc(C(F)(F)F)cc3)c(C#N)c3nc4ccccc4n23)CC1 | 6.15 | 6.02 | 5.39 | 6 | –
33 | CCNCCNc1cc(-c2ccc(C(F)(F)F)cc2)c(C#N)c2nc3ccc(Br)cc3n12 | 7.15 | – | 5.35 | 63 | –
34 | N#Cc1c(-c2ccc(C(F)(F)F)cc2)cc(N2CCC(N)CC2)n2c1nc1cc(Cl)cc(Cl)c12 | 6.74 | 6.68 | 5.53 | 7.3 | –
35 | CC(C)(O)C1CCC(Nc2cc(-c3ccc(C(F)(F)F)cc3)c(C#N)c3nc4ccccc4n23)CC1 (stereo not drawn) | 5.30 | – | – | – | –
36 | Cc1c(-c2ccc(C(F)(F)F)cc2)c(C#N)c2nc3ccccc3n2c1NCCN1CCC(O)C1 (stereo not drawn) | 6.26 | 6.33 | 4.60 | 45 | solubility kinetic at 2 h [4]: < 5 µM
37 | CC[C@H]1CN2CCc3cc(OC)c(OC)cc3[C@@H]2C[C@@H]1C[C@H]1NCCc2cc(OC)c(OC)cc21 [EMETINE] | – | – | 7.02 | – | –
38 | CCNCCNc1cc(-c2ccc([S+](C)[O-])cc2)c(C#N)c2nc3ccccc3n12 (stereo not drawn) | 5.42 | – | – | – | –
39 | CC(=O)NCCNc1cc(-c2ccc(C(F)(F)F)cc2)c(C#N)c2nc3ccccc3n12 | 4.78 | – | – | – | –
40 | CC(=O)N1CCC(Nc2cc(-c3ccc(C(F)(F)F)cc3)c(C#N)c3nc4ccccc4n23)CC1 | 5.35 | – | – | – | –
41 | CCNCCNc1cc(-c2ccc(C(F)(F)F)cc2)c(C#N)c2nc3cc(Br)ccc3n12 | 6.42 | – | 5.74 | 5 | –
42 | CNC1CCCN(c2cc(-c3ccc(C(F)(F)F)cc3)c(C#N)c3nc4ccccc4n23)C1 (stereo not drawn) | 5.86 | – | – | – | –
43 | N#Cc1c(-c2ccc(C(F)(F)F)cc2)cc(NCCN2CCCC2=O)n2c1nc1ccccc12 | 5.22 | – | – | – | –
44 | CCNCCNc1cc(-c2ccc(C(F)(F)F)cc2)c(C#N)c2nc3cccc(Br)c3n12 | 6.82 | 6.62 | 5.81 | 2 | –
45 | CCNCCNc1cc(-c2ccc(C(F)(F)F)cc2)c(C#N)c2nc3cnccc3n12 | 6.57 | 6.08 | 5.50 | 6 | –
46 | N#Cc1c(-c2ccc(C(F)(F)F)cc2)cc(N2CC(O)C2)n2c1nc1ccccc12 | 4.67 | – | – | – | –
47 | CCNCCNc1cc(C(F)(F)F)c(C#N)c2nc3ccccc3n12 | 5.53 | – | – | – | –
48 | CS(=O)(=O)NCCNc1cc(-c2ccc(C(F)(F)F)cc2)c(C#N)c2nc3ccccc3n12 | 5.04 | – | – | – | –
